Measured values: ChEMBL document CHEMBL1149650, “4-Amino-6-piperazin-1-yl-pyrimidine-5-carbaldehyde oximes as potent FLT-3 inhibitors” (Bioorg Med Chem Lett, 2007)

How the values were obtained:
[1] = test system: MV4-11; assay: Antiproliferative activity against human MV411 cells
[2] = test system: BaF3; assay: Antiproliferative activity against […] BaF3 cells at 10 uM; type: functional
[3] = test system: BaF3; assay: Antiproliferative activity against human BaF3 cells expressing FLT3; details: Mus musculus
[4] = molecular target: Mast/stem cell growth factor receptor Kit (Homo sapiens, UniProt P10721); assay: Inhibition of c-kit
Mast/stem cell growth factor receptor Kit, sequence (P10721 whole entry): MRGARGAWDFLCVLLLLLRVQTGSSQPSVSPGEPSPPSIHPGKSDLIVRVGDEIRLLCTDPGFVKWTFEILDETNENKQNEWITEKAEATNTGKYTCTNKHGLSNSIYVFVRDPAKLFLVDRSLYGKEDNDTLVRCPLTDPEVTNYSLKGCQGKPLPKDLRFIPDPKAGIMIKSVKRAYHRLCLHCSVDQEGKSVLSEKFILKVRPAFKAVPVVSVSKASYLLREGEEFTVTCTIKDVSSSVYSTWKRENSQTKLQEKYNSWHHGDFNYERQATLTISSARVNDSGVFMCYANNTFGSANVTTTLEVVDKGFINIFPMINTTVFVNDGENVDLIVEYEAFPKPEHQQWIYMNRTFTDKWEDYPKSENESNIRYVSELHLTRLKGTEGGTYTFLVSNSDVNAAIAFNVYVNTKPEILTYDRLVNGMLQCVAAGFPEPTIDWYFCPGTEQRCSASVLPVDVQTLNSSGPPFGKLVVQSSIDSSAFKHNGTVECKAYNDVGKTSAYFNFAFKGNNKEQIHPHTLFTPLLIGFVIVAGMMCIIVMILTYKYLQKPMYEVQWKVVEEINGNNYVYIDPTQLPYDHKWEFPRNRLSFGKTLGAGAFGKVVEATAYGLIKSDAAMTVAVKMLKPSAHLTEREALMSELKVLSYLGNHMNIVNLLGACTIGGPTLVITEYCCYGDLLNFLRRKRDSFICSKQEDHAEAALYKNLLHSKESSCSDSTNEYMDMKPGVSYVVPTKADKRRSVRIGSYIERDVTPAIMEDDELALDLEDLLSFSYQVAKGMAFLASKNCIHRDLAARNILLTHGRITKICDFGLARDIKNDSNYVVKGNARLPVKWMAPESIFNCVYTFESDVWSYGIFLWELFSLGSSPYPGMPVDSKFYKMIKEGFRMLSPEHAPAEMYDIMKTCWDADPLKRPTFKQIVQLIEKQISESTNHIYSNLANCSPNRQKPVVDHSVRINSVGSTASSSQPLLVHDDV

[5] = molecular target: ALK tyrosine kinase receptor (Homo sapiens) (UniProt Q9UM73); assay: Inhibition of ALK at 3 uM
ALK tyrosine kinase receptor (Homo sapiens), sequence (Q9UM73 19-1620 limits assumed): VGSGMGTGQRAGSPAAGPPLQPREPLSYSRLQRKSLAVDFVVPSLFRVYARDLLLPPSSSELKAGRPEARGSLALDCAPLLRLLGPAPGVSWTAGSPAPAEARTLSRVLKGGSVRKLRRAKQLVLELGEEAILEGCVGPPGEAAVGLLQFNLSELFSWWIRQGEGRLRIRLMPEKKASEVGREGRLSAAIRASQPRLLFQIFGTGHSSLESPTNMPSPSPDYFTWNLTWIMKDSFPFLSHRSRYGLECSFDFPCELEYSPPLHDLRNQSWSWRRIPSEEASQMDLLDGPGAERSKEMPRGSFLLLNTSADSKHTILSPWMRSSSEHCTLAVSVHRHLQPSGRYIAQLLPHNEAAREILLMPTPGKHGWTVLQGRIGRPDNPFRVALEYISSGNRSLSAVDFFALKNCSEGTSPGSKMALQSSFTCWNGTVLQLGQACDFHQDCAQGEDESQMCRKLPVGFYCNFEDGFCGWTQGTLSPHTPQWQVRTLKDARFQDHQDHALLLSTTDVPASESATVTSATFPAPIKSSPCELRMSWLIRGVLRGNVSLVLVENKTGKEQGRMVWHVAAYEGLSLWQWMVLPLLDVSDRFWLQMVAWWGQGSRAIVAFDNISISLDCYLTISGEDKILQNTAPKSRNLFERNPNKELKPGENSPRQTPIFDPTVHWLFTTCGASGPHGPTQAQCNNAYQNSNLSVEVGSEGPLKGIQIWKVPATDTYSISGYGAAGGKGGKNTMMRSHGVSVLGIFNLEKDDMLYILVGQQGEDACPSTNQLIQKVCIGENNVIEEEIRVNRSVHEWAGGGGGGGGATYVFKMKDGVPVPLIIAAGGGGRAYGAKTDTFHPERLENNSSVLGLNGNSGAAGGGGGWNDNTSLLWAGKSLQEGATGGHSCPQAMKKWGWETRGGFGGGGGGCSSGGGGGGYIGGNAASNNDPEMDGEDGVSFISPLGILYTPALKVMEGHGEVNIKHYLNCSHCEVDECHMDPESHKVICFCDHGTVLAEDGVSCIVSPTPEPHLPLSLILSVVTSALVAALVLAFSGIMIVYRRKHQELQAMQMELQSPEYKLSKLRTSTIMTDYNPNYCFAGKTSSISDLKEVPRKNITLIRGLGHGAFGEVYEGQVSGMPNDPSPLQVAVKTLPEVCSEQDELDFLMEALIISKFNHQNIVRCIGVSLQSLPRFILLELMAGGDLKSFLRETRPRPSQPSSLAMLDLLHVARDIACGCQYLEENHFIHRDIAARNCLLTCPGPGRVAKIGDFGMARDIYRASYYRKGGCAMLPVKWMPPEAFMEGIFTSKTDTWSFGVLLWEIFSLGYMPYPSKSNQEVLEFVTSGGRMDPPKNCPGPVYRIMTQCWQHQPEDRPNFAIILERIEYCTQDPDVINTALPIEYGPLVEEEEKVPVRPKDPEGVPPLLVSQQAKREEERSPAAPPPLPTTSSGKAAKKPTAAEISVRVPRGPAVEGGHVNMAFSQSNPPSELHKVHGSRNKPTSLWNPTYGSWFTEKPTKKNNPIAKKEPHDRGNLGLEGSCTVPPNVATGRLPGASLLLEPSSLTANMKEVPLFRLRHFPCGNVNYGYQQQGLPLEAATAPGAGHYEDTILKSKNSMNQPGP
Procedure, shortened: (§1)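 Run in an external kinase selectivity panel at 3 µM compound with 100 µM ATP. Reported as percent inhibition.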

[6] = molecular target: Tyrosine-protein kinase Fes/Fps (Homo sapiens) (UniProt P07332); assay: Inhibition of FES at 3 uM; procedure, shortened: as §1
Tyrosine-protein kinase Fes/Fps (Homo sapiens), sequence (P07332 whole entry): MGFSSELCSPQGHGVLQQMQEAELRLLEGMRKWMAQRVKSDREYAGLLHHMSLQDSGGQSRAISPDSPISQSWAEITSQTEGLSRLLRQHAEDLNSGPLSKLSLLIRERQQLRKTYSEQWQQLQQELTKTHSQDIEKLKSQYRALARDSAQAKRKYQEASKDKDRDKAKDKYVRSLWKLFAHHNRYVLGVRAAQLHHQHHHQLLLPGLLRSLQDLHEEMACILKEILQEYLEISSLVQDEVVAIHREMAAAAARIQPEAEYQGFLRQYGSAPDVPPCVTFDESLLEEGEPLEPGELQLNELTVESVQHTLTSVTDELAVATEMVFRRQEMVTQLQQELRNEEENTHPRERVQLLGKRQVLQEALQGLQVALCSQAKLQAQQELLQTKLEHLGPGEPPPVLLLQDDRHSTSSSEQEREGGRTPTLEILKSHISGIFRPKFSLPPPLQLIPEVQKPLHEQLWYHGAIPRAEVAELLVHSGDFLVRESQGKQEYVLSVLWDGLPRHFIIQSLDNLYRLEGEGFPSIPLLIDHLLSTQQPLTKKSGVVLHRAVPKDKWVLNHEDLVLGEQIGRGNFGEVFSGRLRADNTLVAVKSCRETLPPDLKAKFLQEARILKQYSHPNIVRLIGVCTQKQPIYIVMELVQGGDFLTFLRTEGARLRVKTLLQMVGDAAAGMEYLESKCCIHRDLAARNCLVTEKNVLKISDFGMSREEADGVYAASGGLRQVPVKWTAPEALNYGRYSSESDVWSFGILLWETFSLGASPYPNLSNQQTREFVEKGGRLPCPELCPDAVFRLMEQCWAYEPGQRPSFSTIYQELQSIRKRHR

[7] = molecular target: Platelet-derived growth factor receptor beta (Homo sapiens, UniProt P09619); assay: Inhibition of PDGFRbeta
Platelet-derived growth factor receptor beta, sequence (P09619 whole entry): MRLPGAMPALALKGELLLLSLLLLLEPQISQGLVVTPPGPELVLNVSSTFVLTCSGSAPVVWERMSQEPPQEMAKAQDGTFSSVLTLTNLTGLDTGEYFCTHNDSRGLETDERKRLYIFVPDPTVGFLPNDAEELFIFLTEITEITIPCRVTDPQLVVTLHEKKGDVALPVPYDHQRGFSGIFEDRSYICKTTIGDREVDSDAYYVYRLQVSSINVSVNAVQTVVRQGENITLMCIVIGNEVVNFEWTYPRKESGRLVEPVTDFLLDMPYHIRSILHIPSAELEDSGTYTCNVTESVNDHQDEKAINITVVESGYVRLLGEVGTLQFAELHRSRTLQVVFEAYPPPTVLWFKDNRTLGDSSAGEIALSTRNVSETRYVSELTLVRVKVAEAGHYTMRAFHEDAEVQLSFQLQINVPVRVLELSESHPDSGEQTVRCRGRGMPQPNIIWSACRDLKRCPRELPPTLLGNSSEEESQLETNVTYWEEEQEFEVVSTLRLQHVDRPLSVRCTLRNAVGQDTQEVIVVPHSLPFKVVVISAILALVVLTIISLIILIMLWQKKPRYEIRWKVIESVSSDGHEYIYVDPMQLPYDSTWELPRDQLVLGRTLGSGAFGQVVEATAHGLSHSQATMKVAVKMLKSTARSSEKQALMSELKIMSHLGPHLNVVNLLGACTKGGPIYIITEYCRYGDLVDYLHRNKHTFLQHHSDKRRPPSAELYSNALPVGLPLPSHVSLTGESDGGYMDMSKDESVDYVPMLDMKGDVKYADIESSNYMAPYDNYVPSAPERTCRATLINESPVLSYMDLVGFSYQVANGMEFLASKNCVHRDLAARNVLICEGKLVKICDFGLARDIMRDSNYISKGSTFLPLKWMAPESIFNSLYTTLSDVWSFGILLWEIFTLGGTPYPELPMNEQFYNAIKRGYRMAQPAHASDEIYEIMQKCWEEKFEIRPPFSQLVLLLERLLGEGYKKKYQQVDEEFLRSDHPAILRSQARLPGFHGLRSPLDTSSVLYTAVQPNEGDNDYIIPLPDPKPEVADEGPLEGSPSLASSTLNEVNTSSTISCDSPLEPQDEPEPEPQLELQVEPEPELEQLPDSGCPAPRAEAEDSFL

[8] = Inhibition of c-fms; parameters: species or system Homo sapiens

SMILES	IC50 [1]	also measured
CCO/N=C/c1c(N)ncnc1N1CCN(C(=O)Nc2ccc(N3CCCCC3)cc2)CC1	58 nM	–
CO/N=C/c1c(N)ncnc1N1CCN(C(=O)Nc2ccc(OC3CCC3)nc2)CC1	111 nM	–
CO/N=C/c1c(N)ncnc1N1CCN(C(=O)Nc2ccc(C3CCCCC3)cc2)CC1	52 nM	–
CC(C)Oc1ccc(NC(=O)N2CCN(c3ncnc(N)c3/C=N/OCCNS(C)(=O)=O)CC2)cc1	415 nM	–
CO/N=C/c1c(N)ncnc1N1CCN(C(=O)Nc2ccc(N3CCOCC3)cc2)CC1	515 nM	Activity [2]: <50%
CO/N=C/c1c(N)ncnc1N1CCN(C(=O)Nc2ccc(N3CCCC3)cc2)CC1	99 nM	–
CS(=O)(=O)NCCO/N=C/c1c(N)ncnc1N1CCN(C(=O)Nc2ccc(N3CCCC3)cc2)CC1	554 nM	–
CO/N=C/c1c(N)ncnc1N1CCN(C(=O)Nc2ccc(N3CCCCC3)cc2)CC1	89 nM	IC50 [3]: 153 nM
CC(C)Oc1ccc(NC(=O)N2CCN(c3ncnc(N)c3/C=N/OCCN3CCOCC3)CC2)cc1	177 nM	–
CO/N=C/c1c(N)ncnc1N1CCN(C(=O)Nc2ccc(OC(C)C)cc2)CC1	79 nM	IC50 [4]: 10.5 nM; inhibition [5]: 31%; inhibition [6]: 34%; IC50 [7]: 10700 nM; IC50 [8]: 1280 nM
Nc1ncnc(N2CCN(C(=O)Nc3ccc(N4CCCC4)cc3)CC2)c1/C=N/OCCN1CCOCC1	362 nM	–
CO/N=C/c1c(N)ncnc1N1CCN(C(=O)Nc2ccc(Oc3ccccc3)cc2)CC1	86 nM	–
CO/N=C/c1c(N)ncnc1N1CCN(C(=O)Nc2ccc(Cl)cc2)CC1	> 1000 nM	Activity [2]: <50%

Now from value to compound, other results behind:

IC50 [1]	SMILES	also measured
112 nM	CO/N=C/c1c(N)ncnc1N1CCN(C(=O)Nc2ccc(OC3CCCC3)nc2)CC1	–
458 nM	Nc1ncnc(N2CCN(C(=O)Nc3ccc(N4CCCC4)cc3)CC2)c1/C=N/OCC(=O)N1CCOCC1	–
472 nM	CO/N=C/c1c(N)ncnc1N1CCN(C(=O)Nc2ccc(N(C)C)cc2)CC1	–
65 nM	CCO/N=C/c1c(N)ncnc1N1CCN(C(=O)Nc2ccc(OC3CCC3)nc2)CC1	–
77 nM	CCO/N=C/c1c(N)ncnc1N1CCN(C(=O)Nc2ccc(OC(C)C)cc2)CC1	–
78 nM	CO/N=C/c1c(N)ncnc1N1CCN(C(=O)Nc2ccc(C(C)C)cc2)CC1	IC50 [3]: 8 nM
268 nM	CC(C)Oc1ccc(NC(=O)N2CCN(c3ncnc(N)c3/C=N/OCC(=O)N3CCOCC3)CC2)cc1	–
283 nM	CC(C)Oc1ccc(NC(=O)N2CCN(c3ncnc(N)c3/C=N/OCCCO)CC2)cc1	–
